Results on 40 compounds are retold here after the M2OR odorant receptor database.

SMILES strings stand for the structures.
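Also: active if original authors judged signal statistically different from baseline.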

The test addresses T1, OR2T4 (Homo sapiens) (UniProt Q8NH00).
T1 sequence (whole entry): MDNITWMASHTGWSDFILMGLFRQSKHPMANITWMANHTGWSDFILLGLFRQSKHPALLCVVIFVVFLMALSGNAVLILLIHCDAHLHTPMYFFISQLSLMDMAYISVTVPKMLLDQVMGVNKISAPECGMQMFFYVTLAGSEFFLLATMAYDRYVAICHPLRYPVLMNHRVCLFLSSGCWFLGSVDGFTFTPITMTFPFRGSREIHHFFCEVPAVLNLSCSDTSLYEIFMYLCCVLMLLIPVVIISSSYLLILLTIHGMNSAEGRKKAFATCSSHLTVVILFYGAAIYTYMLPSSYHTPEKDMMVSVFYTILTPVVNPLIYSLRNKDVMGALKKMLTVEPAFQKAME
The settings on record: stereoisomer not certain. An outline of the steps: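 Each receptor–molecule pair is labelled responsive or non-responsive (inactive) according to whether the original authors judged the measured signal statistically different from baseline. The data were taken from the main text and supplementary material of published papers and checked for typos and inconsistencies. Assay methods differed by source, with transient luciferase assays in mammalian cell lines being common.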
For `CC(C)=CCCC(C)=CCCC(C)=CCO`, the “odorant receptor agonist call” value is “inactive”. The result for `CCCCCCCCCCCCCCCCCC(=O)OC` reads “inactive”. The result for `CCC(C)CO` (stereo not given) reads “inactive”; that for `CCCCCCCC(=O)OCC`, “inactive”. As for `CC(O)C(=O)[O-].[H+]` (stereo not given), the entry is “inactive”; as for `CCCCCCCCCCCCCCCC(=O)[O-].[H+]`, “inactive”. With `CCCCCCCC(=O)[O-].[H+]`, the “odorant receptor agonist call” value is “inactive”. The result for `CCCCCCCCCCCCCCCC(=O)OCC` reads “inactive”. As for `CCCCCCCCCCCCCC(=O)O`, the entry is “inactive”; as for `CCCCOCC(C)O` (stereo not given), “inactive”.

Turning to `CCCCCCCCCCCCCC(=O)OC`, the “odorant receptor agonist call” value is “inactive”.

For the compound `CCCCCCCC(=O)OC`, the “odorant receptor agonist call” value was “inactive”.

In the case of `Cc1cccc(C)c1C`, the “odorant receptor agonist call” value is “inactive”.

As to `CCCCCCCCCCCCCCC(=O)O`, the “odorant receptor agonist call” value was “inactive”. The result for `CCCCCCCCCC(=O)OCC` reads “inactive”; that for `COc1ccc2[nH]cc(CCNC(C)=O)c2c1`, “inactive”.

With `CCCC(=O)CC`, the “odorant receptor agonist call” value was “inactive”.

For the compound `CCCCCCCCCCCCCCCCCC(=O)[O-].[H+]`, the “odorant receptor agonist call” value is “inactive”. For the compound `CCCCCCCCCCCCCCCC(=O)OC`, the “odorant receptor agonist call” value was “inactive”. On to `C=C1CCC2CC1C2(C)C` (stereo not given), for which the “odorant receptor agonist call” value is “inactive”. The result for `Cc1cnc(C)cn1` reads “inactive”; that for `CCC(=O)O`, “inactive”. The result for `CCCO` reads “inactive”; that for `C=C(C)C1CC=C(C)CC1` (stereo not given), “inactive”; that for `CCCCCCCCCCCCCC(=O)OCC`, “inactive”. `CCCCCCCCO`: the “odorant receptor agonist call” value was “inactive”. As for `CCCCCCC(=O)[O-].[H+]`, the entry is “inactive”; as for `CCCCCCCCCCCC(=O)O`, “inactive”; as for `CC(CC=O)c1ccccc1` (stereo not given), “inactive”. The result for `CCCCCCCCCCCC(=O)OC` reads “inactive”. As for `CC(=O)O`, the entry is “inactive”. With `CCCCCCCCCC(=O)OC`, the “odorant receptor agonist call” value is “inactive”. The result for `CC(C=O)Cc1ccc(C(C)(C)C)cc1` (stereo not given) reads “active”; that for `CCCCCCCCCCCC(=O)OCC`, “inactive”. The result for `CCCCCCCCCCCCO` reads “inactive”; that for `CCC(O)CC`, “inactive”.

On to `CCCCCCCCCCCCCCCCCC(=O)OCC`, for which the “odorant receptor agonist call” value was “inactive”. The result for `CCCCC(=O)C(C)=O` reads “inactive”. As for `CC(C)(C)c1ccccc1`, the entry is “inactive”. The result for `O=c1ccc2ccccc2o1` reads “inactive”.
